Bioassay records from PubChem.
A selection: hits, their analogues and other compounds. The true share with any hit is near 1.7%.
SUMO1 PPI mod: alters human SUMO1 binding to SIM partners | 360,000 tested, 0.33% active | inhibition, % at 20 µM | P63165 | SUMO1 binding to a labelled peptide, TR-FRET, 1 h; in the data active = inhibition above about 37%
Target sequence (P63165 whole entry, looked up): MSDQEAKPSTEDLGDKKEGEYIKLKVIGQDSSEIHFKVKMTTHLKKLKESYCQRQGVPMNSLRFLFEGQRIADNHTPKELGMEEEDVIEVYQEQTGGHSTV
Scp1 inh: Scp-1 (human) phosphatase inhibition | Q9GZU7 | Recombinant Scp1, phosphopeptide, malachite green phosphate absorbance | inhibition, % at 20 µM | 340,000 tested, 0.88% active | AID 493091;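 active = inhibition above about 50% at 20 µM, limit read from the data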;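 note: plate controls were DMSO wells with enzyme for no effect and wells lacking enzyme for full effect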
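Incubation: 45 min enzyme reaction at room temperature / System: truncated SCP-1 phosphatase (76-261aa) / Reagent: Phospho 17-mer peptide substrate / Buffer or medium: Acidic Tris acetate buffer with magnesium and detergent / Signal: absorbance at 630 nm / Doses: one concentration, 20 µM, with 1.0% DMSO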
DNMT1 inh: blocks human DNA methyltransferase DNMT1; P26358; 360,000 tested, 0.83% active; inhibition (reported as % activation of signal), % at 10 µM; DNMT1 molecular beacon, Hinp1I cleavage, fluorescence; in the data active = inhibition above about 50%
STEP block: inhibitors of human striatal-enriched phosphatase STEP; inhibition, % at 20 µM; P54829; 360,000 tested, 0.25% active; recombinant STEP, OMFP fluorogenic substrate, fluorescence;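 active = inhibition at 20 µM, scaled per plate between control wells, above about 37%, limit read from the data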;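 note: 0% = DMSO with enzyme and substrate and 100% = substrate only without enzyme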
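Assay system: isolated STEP enzyme / Timing: 20 min at room temperature, dark / Doses: 20 µM, 1% DMSO / Technique: fluorescence intensity, excitation 480 nm, emission 540 nm / Reagent: fluorogenic phosphatase substrate OMFP at 25 µM final / Measure: percent inhibition scaled to no-enzyme and uninhibited-enzyme controls, plate-pattern corrected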
LMPTP block: blocks human LMPTP phosphatase; P24666; AID 651560; inhibition, % at 20 µM; recombinant LMPTP-A, OMFP fluorogenic substrate, fluorescence intensity; 360,000 tested, 0.22% active;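 active = compounds that cut the enzyme signal by at least half of the control window in the single-dose screen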;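 note: plate controls were DMSO wells with enzyme plus substrate for no effect and substrate without enzyme for full effect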
Target sequence (P24666 whole entry, looked up): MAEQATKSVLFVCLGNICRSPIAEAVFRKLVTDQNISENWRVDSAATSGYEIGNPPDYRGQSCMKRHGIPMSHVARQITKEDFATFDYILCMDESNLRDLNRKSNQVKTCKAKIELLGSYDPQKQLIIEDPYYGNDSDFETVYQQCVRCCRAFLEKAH
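Assay system: LMPTP-A phosphatase enzyme | Input: 0.625 nM enzyme | Also added: Fluorogenic phosphatase substrate OMFP at 400 µM final | Compound dosing: One test concentration per compound, 20 µM, with 3% DMSO overall | Schedule: 50 min enzyme reaction at room temperature, protected from light | Signal: Fluorescence intensity | Benchmarks: no-enzyme and uninhibited controls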
STEP conf: STEP (human) phosphatase inhibition, single concentration confirmation; shares compounds with STEP block; recombinant STEP, OMFP fluorogenic substrate, fluorescence; inhibition, % at 20 µM; 520 tested, 32% active; AID 623866; call rule not given here;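 note: 0% = enzyme with substrate plus DMSO and 100% = substrate without enzyme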
* marks the source's active call; other numbers are inactive results.

Cc1nc2nc(-c3ccccc3)cc(=O)n2[nH]1 was read as SUMO1 PPI mod -2, Scp1 inh -4, DNMT1 inh -3, STEP block -1 and LMPTP block -1.
O=C(CCN1CCC(c2ccc(Cl)s2)=N1)c1ccc(Cl)s1 was read as SUMO1 PPI mod 6, Scp1 inh -1, DNMT1 inh 19, STEP block 58*, LMPTP block 12 and STEP conf -1.
`Cc1ccc2[nH]c3ccccc3c(=O)c2c1` gave SUMO1 PPI mod -23, Scp1 inh -9, DNMT1 inh 10, STEP block 5 and LMPTP block 1.
Screening COc1ccc(-n2c(NC(=O)c3ccco3)c(C#N)c3nc4ccccc4nc32)cc1 returned SUMO1 PPI mod 33, Scp1 inh -2, DNMT1 inh 13, STEP block -1 and LMPTP block 8.
CCCCCNC(=O)C(c1cc2ccccc2o1)n1c(=O)c(-c2cc3ccccc3[nH]2)nc2ccccc21 (stereo not drawn) was read as SUMO1 PPI mod 2 and LMPTP block 7.
`Fc1ccc(COc2ccc(C(=S)N3CCCC3)cc2)cc1` gave SUMO1 PPI mod 1, Scp1 inh -10, DNMT1 inh -1, STEP block 2 and LMPTP block 1.
`CN(C)/C=C1\C(=O)ON=C1c1ccccc1` gave SUMO1 PPI mod -4, Scp1 inh -3, DNMT1 inh 3, STEP block -5 and LMPTP block -1.
`Cc1cccc(NC(=O)c2cc3c(=O)n4ccccc4nc3s2)c1` gave SUMO1 PPI mod 30, Scp1 inh 7, DNMT1 inh 41, STEP block 84*, LMPTP block 8 and STEP conf 0.
COc1ccc(CCNC2CC(C)N(C)CC2C)cc1OC (stereo not drawn) was read as SUMO1 PPI mod 3, Scp1 inh -6, DNMT1 inh 0, STEP block -4 and LMPTP block -4.
For O=C(N/N=C/C(Cl)=C/c1ccc([N+](=O)[O-])cc1)C(=O)Nc1cccc(C(=O)O)c1 the results were SUMO1 PPI mod -4, Scp1 inh 12, DNMT1 inh -4, STEP block 46*, LMPTP block 0 and STEP conf 4.
For CCCC(=O)Nc1cc(-c2nn(C)c(=O)c3ccccc23)ccc1N1CCOCC1 the results were SUMO1 PPI mod -2, Scp1 inh 23, DNMT1 inh 10, STEP block 42*, LMPTP block -2 and STEP conf 9.
Screening COc1ccc(CNC(=O)c2nnn(Cc3ccc(OC)cc3)c2N)cc1 returned SUMO1 PPI mod 7, Scp1 inh -8, DNMT1 inh 0, STEP block 0 and LMPTP block 0.
`Cc1nn(C)cc1/C=N/NC(=S)Nc1ccccc1` gave SUMO1 PPI mod 1, Scp1 inh -7, DNMT1 inh -2, STEP block 76*, LMPTP block 1 and STEP conf 50*.
`O=C1CC(=O)Nc2cc(S(=O)(=O)NCc3cccs3)ccc2N1` gave SUMO1 PPI mod -2, Scp1 inh -3, DNMT1 inh 3, STEP block 74*, LMPTP block -1 and STEP conf 8.
`COc1cccc(/C=C2\SC(=S)N(CCCC(=O)Nc3cccc(C(=O)O)c3)C2=O)c1` gave SUMO1 PPI mod -20, DNMT1 inh 1, STEP block 1 and LMPTP block -1.
`COC(=O)c1sccc1NC(=O)c1ccc(C#N)cc1` gave SUMO1 PPI mod 13, Scp1 inh 117*, DNMT1 inh 19, STEP block 98*, LMPTP block 2 and STEP conf 12.
Cc1cccc(N2CCN(S(=O)(=O)c3ccc4c(c3)CCN4C(=O)CCC(=O)O)CC2)c1C was read as SUMO1 PPI mod 5, Scp1 inh 33, DNMT1 inh -3, STEP block 41*, LMPTP block 0 and STEP conf -2.
